Results gathered from unrelated publications.
Protocols differ between the studies behind these lines.
ACSL4: Long-chain-fatty-acid--CoA ligase 4 (ACSL4, Homo sapiens, UniProt O60488)

SMILES	target	test	conditions	quantity	result
NC/C(=C\F)COc1cccc(Cn2c(=S)[nH]c(=O)c3[nH]cnc32)c1	Prostaglandin E2 receptor EP4 subtype (PTGER4, Homo sapiens, UniProt P35408)	ligand displacement, radioligand	10 µM	inhibition	< 50%
CC1(COc2ccc(CC3SC(=O)NC3=O)cc2)CCCCC1 (stereo not drawn)	ACSL4	enzyme activity, inhibitor	10 µM	inhibition	20%
CCCCC(=O)Nc1ccc(-c2ccc3ncn(CCC)c(=O)c3c2)cn1	Dual specificity protein kinase TTK (TTK, Homo sapiens, UniProt P33981)	binding, competition with immobilised ligand	0.5 µM	remaining binding	64%
COc1ccc(CC2SC(=O)NC2=O)cc1 (stereo not drawn)	ACSL4	enzyme activity, inhibitor	10 µM	inhibition	13%
COc1cccc2c(N3CCC(CCP(=O)(O)O)CC3)ncnc12	Ectonucleotide pyrophosphatase/phosphodiesterase family member 1 (Enpp1, Mus musculus, UniProt P06802)	binding, SPR		residence time	9 min
Cc1cc(S(=O)(=O)N[C@H]2CC[C@H](CN3CCN(c4ccc(C5CCC(=O)NC5=O)cc4F)CC3)CC2)ccc1Nc1ncc(C(F)(F)F)c(N2CCC[C@](C)(O)C2)n1 (stereo partly drawn)	Serine/threonine-protein kinase RIO3 (RIOK3, Homo sapiens, UniProt O14730)	binding, competition with immobilised ligand	1 µM	remaining binding	58%
COc1ccc2oc(-c3ccc4nc(N)oc4c3)c/c(=N\c3ccccc3NC(=O)CCN)c2c1	Death-associated protein kinase 1 (DAPK1, Homo sapiens, UniProt P53355)	binding	1 µM	remaining binding	104%
C[C@]1(O)CCCN(c2nc(Nc3ccc(S(=O)(=O)N[C@H]4CC[C@H](CN5CCN(c6ccc(C7CCC(=O)NC7=O)cc6F)CC5)CC4)cc3F)ncc2C(F)(F)F)C1 (stereo partly drawn)	Cyclin-dependent kinase 7 (CDK7, Homo sapiens, UniProt P50613)	binding, competition with immobilised ligand	1 µM	remaining binding	85%
CCN1/C(=C/C(C)=O)Sc2ccc(F)cc21	5-hydroxytryptamine receptor 1B (HTR1B, Homo sapiens, UniProt P28222)	ligand displacement, radioligand	10 µM	inhibition	1.73%
C#Cc1cc(-c2cc(Nc3nc(N[C@@H](C)c4ccc(F)cn4)ncc3Cl)n[nH]2)ccc1C=O	Non-receptor tyrosine-protein kinase TNK1 (TNK1, Homo sapiens, UniProt Q13470)	enzyme activity, inhibitor	0.2 µM	inhibition	74.8%
CNS(=O)(=O)c1ccc(Nc2ncc(C(F)(F)F)c(N3CCC[C@](C)(O)C3)n2)c(C)c1	Mitogen-activated protein kinase 7 (MAPK7, Homo sapiens, UniProt Q13164)	binding, competition with immobilised ligand	1 µM	remaining binding	14%
C1=C/COCc2cc(ccc2OCCN2CCCC2)Nc2nccc(n2)-c2cccc(c2)COC/1	Serine/threonine-protein kinase MAK (MAK, Homo sapiens, UniProt P20794)	binding	0.1 µM	remaining binding	100%
